Test [1] relates to NCI-H460. Put plainly: Ratio of GDC-0941 IC50 to compound IC50 for human H460 cells assessed as growth inhibition after 72 hrs by MTT assay. The test is classed as functional. In general terms: Formazan colour is commonly taken as a measure of viable cells.
Test [2] deals with HT-29. Kind of test: Cytotoxicity against human HT-29 cells assessed as growth inhibition after 72 hrs by MTT assay. The class given is functional, cell-based. The conditions noted are these: HT-29, 72 h. In short, it runs like this: (§1)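 Cells grown in MEM with 10% FBS. About 4×10^3 cells/well were pre-incubated for 24 h at 37 °C in 5% CO₂, then exposed to compound at the indicated final concentrations for 72 h. MTT was added to 5 µg/mL final for 4 h at 37 °C. Formazan was dissolved in DMSO and read at 492 nm, with 630 nm as reference. IC50 is the mean of three determinations.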

A further test concerns A549. Put plainly: Cytotoxicity against human A549 cells assessed as growth inhibition after 72 hrs by MTT assay. The class given is functional, cell-based. The conditions noted are these: A549, 72 h. The method in brief:
as §1

Test [3] is described as follows: Cytotoxicity against human U87MG cells assessed as growth inhibition after 72 hrs by MTT assay. The test is classed as functional, cell-based, U-87MG ATCC. The conditions noted are these: U-87 MG. In short, it runs like this:
as §1

The subject of the next test is NCI-H226. Kind of test: Cytotoxicity against human NCI-H226 cells assessed as growth inhibition after 72 hrs by MTT assay. The class given is functional, cell-based. The conditions noted are these: NCI-H226, 72 h. The method in brief:
as §1

In test [4] the test system is MDA-MB-231. Kind of test: Ratio of GDC-0941 IC50 to compound IC50 for human MDA-MB-231 cells assessed as growth inhibition after 72 hrs by MTT assay. The test is classed as functional.
Test [5] has as its system NCI-H460. Kind of test: Cytotoxicity against human H460 cells assessed as growth inhibition after 72 hrs by MTT assay. The conditions noted are these: NCI-H460, 72 h. The class given is functional, cell-based. In short, it runs like this: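 Cells grown in MEM with 10% FBS. About 4×10^3 cells/well were pre-incubated for 24 h at 37 °C in 5% CO₂, then exposed to compound at the indicated final concentrations for 72 h. MTT was added to 5 µg/mL final for 4 h at 37 °C. IC50 is the mean of three determinations.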

The test system of test [6] is HT-29. Kind of test: Ratio of GDC-0941 IC50 to compound IC50 for human HT-29 cells assessed as growth inhibition after 72 hrs by MTT assay. The class given is functional.
The subject of test [7] is MDA-MB-231. Put plainly: Cytotoxicity against human MDA-MB-231 cells assessed as growth inhibition after 72 hrs by MTT assay. The class given is functional, cell-based. The conditions noted are these: MDA-MB-231, 72 h. In short, it runs like this:
as §1

The subject of a further test is HepG2. Kind of test: Cytotoxicity against human HepG2 cells assessed as growth inhibition after 72 hrs by MTT assay. The test is classed as functional, cell-based. The conditions noted are these: HepG2, 72 h. In short, it runs like this: as §1
In a further test the test system is SGC-7901. Kind of test: Cytotoxicity against human SGC7901 cells assessed as growth inhibition after 72 hrs by MTT assay. The class given is functional, cell-based. The conditions noted are these: SGC-7901, 72 h. The method in brief:
as §1

Another test relates to NCI-H1975. Put plainly: Cytotoxicity against human NCI-H1975 cells assessed as growth inhibition after 72 hrs by MTT assay. The class given is functional, cell-based. The conditions noted are these: NCI-H1975, 72 h. In short, it runs like this: as §1

With `Fc1cccc(Cn2cc(/C=N/Nc3nc(N4CCOCC4)c4sccc4n3)c3ccccc32)c1`, the “Ratio IC50” value is 3.8 with NCI-H460 [1], 66.5 in the test on MDA-MB-231 [4] and 1.7 in the test on HT-29 [6]. The IC50 in the test on HT-29 [2] was 390 nM; in the test on A549, 8700 nM; in test [3] it was 12600 nM; in the test with NCI-H226, 910 nM; in the test with NCI-H460 [5] (read-out: IC50), 230 nM; in the test with NCI-H460 [5] (read-out: pIC50 (converted)), 224 nM. For the same molecule, the IC50 was found to be 1110 nM in the test with MDA-MB-231 [7], 1100 nM in the test with HepG2, 800 nM in the test on SGC-7901 and 19000 nM in the test on NCI-H1975.
As to `CS(=O)(=O)N1CCN(Cc2cc3nc(-c4cccc5[nH]ncc45)nc(N4CCOCC4)c3s2)CC1` [PICTILISIB], the IC50 in the test on HT-29 [2] worked out at 660 nM; with A549, 6900 nM; in test [3], 7770 nM; with NCI-H226, 2900 nM; with MDA-MB-231 [7], 73800 nM; in the test with HepG2, 1000 nM. For the same molecule, the IC50 is 1800 nM in the test on SGC-7901 and 270 nM with NCI-H1975.
